According to article PMC4092037 (American journal of reproductive immunology (New York, N.Y. …, 2013):
Read-outs that look alike come from different tables or passages of the source. Values belong to the molecule of their own block, whether it stands above or below them. Ends that are not written are not given here.

Assays:
primary Leydig cells [1] = experiment: Testosterone production, primary Leydig cell culture; format: cell-based, Sprague-Dawley rat; details: 24 h; for hCG-stimulated testosterone production: hCG 0.01 IU/mL, vs hCG group
How it was run: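 Leydig cells came from five male rats aged 3–4 months. Decapsulated testes were digested for 15 min at 34°C in DMEM/F12-0.1% BSA with 0.5 mg/mL collagenase IA and 0.25 mg/mL soybean trypsin inhibitor. Filtered, purified on a Percoll gradient, cultured at 34°C, 5% CO2, and purity checked by 3β-HSD staining. Treated for 24 h with test compound ± hCG 0.01 IU/mL. Medium testosterone by 125I RIA; mean ± S.E.M.; ANOVA/SNK.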

antral follicles [2] = experiment: Progesterone production, antral follicle culture; format: cell-based, Sprague-Dawley rat; details: hCG 0.01 IU/mL, 6 h, vs hCG group
How it was run: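 Immature female rats (21–23 days) were primed with PMSG, 30 IU i.p. per rat. Follicles over 900 μm were isolated 48 h later into ice-cold saline and preincubated at 3 per well in DMEM/F12-0.1% BSA at 37°C. Treated for 6 h with test compound, alone or with hCG 0.01 IU/mL. Medium progesterone measured by 125I RIA (sensitivity 0.02 ng/mL). Mean ± S.E.M.; one-way ANOVA with SNK test.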

human CMKLR1 [3] = target: T1, human CMKLR1 (Homo sapiens, UniProt Q99788); experiment: In vitro transwell chemotaxis assay, huCMKLR1/L1.2; format: cell-based; details: for chemotaxis: 4 h at 37°C, fluorescence 560/580 nm
T1 sequence (Q99788 1-373): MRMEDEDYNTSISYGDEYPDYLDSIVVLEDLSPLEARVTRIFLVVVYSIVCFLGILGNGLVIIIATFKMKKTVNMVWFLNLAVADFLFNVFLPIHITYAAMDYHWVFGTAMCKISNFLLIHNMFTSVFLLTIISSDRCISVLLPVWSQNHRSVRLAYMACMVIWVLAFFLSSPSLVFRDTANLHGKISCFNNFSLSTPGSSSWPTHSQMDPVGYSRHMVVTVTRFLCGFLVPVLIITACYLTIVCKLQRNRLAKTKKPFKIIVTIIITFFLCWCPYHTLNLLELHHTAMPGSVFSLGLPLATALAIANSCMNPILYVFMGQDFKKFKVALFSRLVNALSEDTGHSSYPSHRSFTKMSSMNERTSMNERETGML

human GPR1 = target: T2, human GPR1 (Homo sapiens, UniProt P46091); experiment: Radioligand binding assay, huGPR1/HEK293
T2 sequence (P46091 1-355): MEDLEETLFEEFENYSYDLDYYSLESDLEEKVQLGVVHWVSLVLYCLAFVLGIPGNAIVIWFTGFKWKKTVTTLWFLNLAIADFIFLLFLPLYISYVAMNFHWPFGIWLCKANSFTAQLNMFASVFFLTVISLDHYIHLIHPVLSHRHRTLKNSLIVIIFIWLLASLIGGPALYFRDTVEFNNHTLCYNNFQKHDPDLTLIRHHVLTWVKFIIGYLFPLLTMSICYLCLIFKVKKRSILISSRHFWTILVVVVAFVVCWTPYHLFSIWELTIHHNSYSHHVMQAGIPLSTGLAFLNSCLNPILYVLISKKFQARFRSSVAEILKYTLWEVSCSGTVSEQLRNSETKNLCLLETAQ
How it was run: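 Competition binding on intact huGPR1/HEK293 cells, with neuronostatin as the negative-control peptide. After incubation, cells were pelleted at 1000 × g for 10 min, washed three times, and counted in a γ-spectrophotometer.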

human CMKLR1 [4] = target: T1, human CMKLR1; experiment: Radioligand binding assay, huCMKLR1/HEK293
WT/HEK293 cells [5] = experiment: cAMP assay, WT/HEK293; format: cell-based; details: 30 min at 37°C
How it was run: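 Wild-type HEK293 cells were plated at 5 × 10^5/well, cultured for 24 h and serum-starved for 4 h. Exposed for 30 min at 37°C to test compound, forskolin 10 μM, both together, or medium. Washed with cold PBS and lysed. Lysate cAMP was measured by kit and normalised to total protein (BCA); conditioned medium was also assayed. Mean ± S.E.M.; one-way ANOVA with SNK test.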

human CMKLR1 [6] = target: T1, human CMKLR1; experiment: cAMP assay, huCMKLR1/HEK293; format: cell-based; details: forskolin 10 μM, 30 min at 37°C
human CMKLR1 [7] = target: T1, human CMKLR1; experiment: Receptor internalization assay, huCMKLR1/HEK293; format: cell-based; details: 100 nM, 30 min at 37°C, confocal, four independent experiments
WT/HEK293 cells [8] = experiment: Immunocytochemistry of C-FOS, WT/HEK293; format: cell-based; details: 100 nM, 30 min at 37°C
How it was run: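 Coverslips coated with 0.1% gelatin. […] Fixed in 4% paraformaldehyde for 30 min and permeabilised with 0.1% Triton X-100 for 10 min. Stained with rabbit anti-C-FOS overnight at 4°C, then Alexa-488 anti-rabbit for 1 h, with DAPI nuclear stain. Imaged by confocal microscopy.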

WT/HEK293 cells [9] = experiment: Internalization assay, wild-type HEK293; format: cell-based; details: 100 nM, 30 min at 37°C, confocal
How it was run: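 Cells were grown on 0.1% gelatin-coated coverslips and serum-starved for 4 h at 50–60% confluence. […] Fixed in 4% paraformaldehyde and permeabilised with 0.1% Triton X-100. Stained overnight at 4°C with rat anti-human CMKLR1 mAb, then Alexa-488 anti-rat for 2 h, with DAPI. Examined by confocal microscopy; four independent experiments.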

WT/HEK293 cells [10] = experiment: C-FOS gene expression; format: cell-based; details: 30 nM, 30 min at 37°C, data not shown
WT/L1.2 cells = experiment: In vitro transwell chemotaxis assay, WT/L1.2; format: cell-based; details: 0.3, 1, 10, 100 nM, 4 h at 37°C
How it was run: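 Wild-type L1.2 cells were pretreated overnight with sodium butyrate. […] After 4 h migration at 37°C, cells in the lower chamber were stained with CellTiter Blue and read by fluorescence at 560/580 nm. Run in parallel with the CMKLR1-transfected line.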

GPR1 = details: cited from earlier work
CCRL2 = details: cited from earlier work
CMKLR1 [11] = details: cited from earlier work
human granulose cell = details: human granulosa cells; cited from earlier work
primary Leydig cells [12] = experiment: Steroidogenic enzyme gene expression, primary Leydig cells; format: cell-based, Sprague-Dawley rat; details: beta-actin reference, 24 h
How it was run: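 Leydig cells from testes of five Sprague-Dawley males (3–4 months): collagenase IA digestion, 15 min at 34°C; 70 μm filtration; Percoll gradient (1.030–1.096 g/mL); culture at 34°C, 5% CO2; purity by 3β-HSD staining.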

antral follicles [13] = experiment: Steroidogenic enzyme gene expression, antral follicles; format: cell-based, Sprague-Dawley rat; details: large antral follicles, beta-actin reference, 6 h
CMKLR1 [14] = details: cited from earlier work; remark: listed apart in the source

lowest effective dose for chemotaxis (human CMKLR1 [3]; of 0.3, 1, 10, 100 nM tested): 1 nM
Molecule: C-20: 20 amino acid chemerin-derived peptide; used without species prefix for huC-20 or mC-20 (VQRAGEDPHSFYFPGQFAFS)
hCG-stimulated testosterone production (primary Leydig cells [1]; 1 nM): not effective | hCG-stimulated testosterone production (primary Leydig cells [1]; 10 nM): not effective | hCG-stimulated progesterone production (antral follicles [2]; 1 nM): not effective | hCG-stimulated progesterone production (antral follicles [2]; 10 nM): not effective

chemotaxis (human CMKLR1 [3]; 1 nM): no chemotactic actions | chemotaxis (human CMKLR1 [3]; 10 nM): no chemotactic actions
Molecule: AGEDPHSFYFPGQFA [huC-15]
hCG-stimulated testosterone production (primary Leydig cells [1]; 100 nM): no such kind of suppression

IC50 (human GPR1): 5 nM | IC50 (human CMKLR1 [4]): 2.5 nM
Molecule: IAQAGEDPHGYFLPGQFAFS [mC-20]

IC50 (human GPR1; read-out: IC50 (displacement of iodochemerin), huGPR1/HEK293 cells, about 1,000,000 per tube, 2 nM iodochemerin, 16 h at 23°C): 0.5 nM
Molecule: huChemerin: Human recombinant chemerin purchased from R&D Systems
forskolin-stimulated cAMP production (WT/HEK293 cells [5]; 10 nM peptide/protein + 10 μM forskolin cotreatment): no effect | C-FOS protein expression (WT/HEK293 cells [8]): No such stimulation | internalization (WT/HEK293 cells [9]): No internalization observed | C-FOS gene expression (WT/HEK293 cells [10]): No such stimulation | chemotactic response (WT/L1.2 cells): no chemotactic response

IC50 (human GPR1): 3.5 nM | IC50 (human CMKLR1 [4]): 1.6 nM
Molecule: VQRAGEDPHSFYFPGQFAFS [huC-20]

17β-HSD gene expression (antral follicles [13]): not affected | StAR gene expression (antral follicles [13]): not affected | p450scc gene expression (antral follicles [13]): not affected | 3β-HSD gene expression (antral follicles [13]; with hCG): suppression of 3β-HSD gene expression
B1: mChemerin: mouse recombinant chemerin purchased from R&D Systems (protein, UniProt Q9DD06 21-156, looked up)
Retinoic acid receptor …: EPELSETQRRSLQVALEEFHKHPPVQLAFQEIGVDRAEEVLFSAGTFVRLEFKLQQTNCPKKDWKKPECTIKPNGRRRKCLACIKMDPKGKILGRIVHCPILKQGPQDPQELQCIKIAQAGEDPHGYFLPGQFAFS
17β-HSD gene expression (primary Leydig cells [12]): not affected | StAR gene expression (primary Leydig cells [12]): not affected | p450scc gene expression (primary Leydig cells [12]): not affected | 3β-HSD gene expression (primary Leydig cells [12]; with hCG): suppression of 3β-HSD gene expression | hCG-stimulated testosterone production (primary Leydig cells [1]; 1 nM): suppressed | hCG-stimulated testosterone production (primary Leydig cells [1]; 10 nM): suppressed | hCG-stimulated testosterone production (primary Leydig cells [1]; 100 nM): suppressed | basal testosterone production (primary Leydig cells [1]; no hCG, 1, 10, 100 nM): No effect was observed | hCG-stimulated progesterone production (antral follicles [2]; 10 nM): effective | hCG-stimulated progesterone production (antral follicles [2]; 100 nM): effective

Second part, the molecule before the results:

Molecule: C=C[C@@]1(C)CC(=O)[C@]2(O)[C@@]3(C)[C@@H](O)CCC(C)(C)[C@@H]3[C@H](O)[C@H](OC(C)=O)[C@@]2(C)O1 [forskolin, reference compound]
increase in cAMP production (WT/HEK293 cells [5]; forskolin 10 μM): more than 50 fold | increase in cAMP production (human CMKLR1 [6]): more than 50 fold

Molecule: LRQFLQKSLAAAT [NTS]
CMKLR1 internalization (human CMKLR1 [7]): negative control | chemotaxis (human CMKLR1 [3]; 1 nM): no chemotactic actions | chemotaxis (human CMKLR1 [3]; 10 nM): no chemotactic actions

Molecule: chemerin: The active protein of 137 amino acids in human was named chemerin
receptor internalization (GPR1): stimulates receptor internalization | internalization and chemotaxis (CCRL2): stimulates neither internalization nor chemotaxis | leukocyte chemotaxis (CMKLR1 [11]): promotes leukocyte chemotaxis | receptor internalization (CMKLR1 [11]): triggers receptor internalization | IGF-1-induced progesterone and estradiol secretion (human granulose cell): inhibited

B2: prochemerin: secreted as an inactive precursor, which is 143 amino acids long in human (protein, UniProt Q99969 21-163, looked up)
pro-form: ELTEAQRRGLQVALEEFHKHPPVQWAFQETSVESAVDTPFPAGIFVRLEFKLQQTSCRKRDWKKPECKVRPNGRKRKCLACIKLGSEDKVLGRLVHCPIETQVLREAEEHQETQCLRVQRAGEDPHSFYFPGQFAFSKALPRS
modifications: pro-form
affinity for CMKLR1 (CMKLR1 [14]): very low affinity
